Assay results: ChEMBL document CHEMBL2434858, “Synthesis and allosteric modulation of the dopamine receptor by peptide analogs of L-prolyl-L-leucyl-glycinamide (PLG) modified in the L-proline or L-proline and L-leucine scaffolds” (Eur J Med Chem, 2013)
Active and inactive are the calls of the source. The rule behind the calls is not given here. Residues, ends and D or L forms follow the SMILES beside them.

Tests used:
[1] = molecular target: D(2) dopamine receptor (Homo sapiens) (UniProt P14416); assay: Positive allosteric modulation of human dopamine D2S receptor expressed in CHO cell membranes assessed as stimulation of [3H]-NPA binding at 1 to 10 uM after 60 mins by beta scintillation counting analysis
Sequence of D(2) dopamine receptor (Homo sapiens) (P14416 whole entry): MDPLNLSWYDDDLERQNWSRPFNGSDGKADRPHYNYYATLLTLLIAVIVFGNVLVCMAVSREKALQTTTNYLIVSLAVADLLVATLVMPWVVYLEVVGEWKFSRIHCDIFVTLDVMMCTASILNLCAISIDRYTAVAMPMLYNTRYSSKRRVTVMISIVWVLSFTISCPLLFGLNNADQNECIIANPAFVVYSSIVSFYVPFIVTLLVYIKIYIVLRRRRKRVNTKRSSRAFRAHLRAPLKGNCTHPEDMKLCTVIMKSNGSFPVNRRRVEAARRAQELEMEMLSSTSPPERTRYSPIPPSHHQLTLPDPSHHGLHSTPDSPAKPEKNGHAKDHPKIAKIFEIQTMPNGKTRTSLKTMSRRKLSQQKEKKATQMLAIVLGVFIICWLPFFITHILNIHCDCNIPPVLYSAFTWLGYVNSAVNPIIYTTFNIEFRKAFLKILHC
Outline: (§1)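 Membranes from confluent CHO cells stably expressing human D2S, homogenized and spun at 48,400 g. Membranes were incubated with 0.25 nM [3H]NPA plus compound (eight concentrations) for 60 min at 25 °C in 50 mM Tris-HCl pH 7.4, 120 mM NaCl, 5 mM KCl, 4 mM MgCl2, 1 mM EDTA. Nonspecific binding was defined with (+)-butaclamol. Samples were filtered through PEI-treated filters. Result is % increase of specific binding over compound-free control; duplicates, three experiments, ANOVA.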

[2] = molecular target: D(2) dopamine receptor (Homo sapiens) (UniProt P14416); assay: Positive allosteric modulation of human dopamine D2S receptor expressed in CHO cell membranes assessed as stimulation of [3H]-NPA binding at 10^-12 to 10^-9 M after 60 mins by beta scintillation counting analysis; outline: as §1
[3] = molecular target: D(2) dopamine receptor (Homo sapiens) (UniProt P14416); assay: Positive allosteric modulation of human dopamine D2S receptor expressed in CHO cell membranes assessed as stimulation of [3H]-NPA binding at 10^-8 to 10^-4 M after 60 mins by beta scintillation counting analysis; outline: as §1

Row | SMILES | Activity [1] | Activity [2] | Activity [3]
1 | COC(=O)CNC(=O)[C@@H](NC(=O)[C@@H]1N[C@@H](CN=[N+]=[N-])C[C@H]1CN=[N+]=[N-])C(C)C | Active |  | 
2 | COC(=O)CNC(=O)[C@@H](NC(=O)[C@H]1N[C@H](CN=[N+]=[N-])C[C@@H]1CN=[N+]=[N-])C(C)C | Active |  | 
3 | CC(C)C[C@H](NC(=O)[C@@H]1CCCN1)C(=O)NCC(N)=O (H-Pro-Leu-Gly-NH2) |  | Active | inactive
4 | CC(C)[C@H](NC(=O)[C@H]1N[C@H](CN=[N+]=[N-])C[C@@H]1CN=[N+]=[N-])C(=O)NCC(N)=O |  | Active | inactive
5 | CC(C)[C@H](NC(=O)[C@@H]1N[C@@H](CN=[N+]=[N-])C[C@H]1CN=[N+]=[N-])C(=O)NCC(=O)O | Active |  | 
6 | CC(C)[C@H](NC(=O)[C@H]1N[C@H](CN=[N+]=[N-])C[C@@H]1CN=[N+]=[N-])C(=O)NCC(=O)O |  | Active | inactive
7 | CC(C)[C@H](NC(=O)[C@@H]1N[C@@H](CN=[N+]=[N-])C[C@H]1CN=[N+]=[N-])C(=O)NCC(N)=O | Active |  | 

More lines, now with the values ahead:

Row | Activity [1] | Activity [2] | Activity [3] | SMILES
8 | Active |  |  | CC(C)C[C@H](NC(=O)[C@H]1N[C@H](CN=[N+]=[N-])C[C@@H]1CN=[N+]=[N-])C(=O)NCC(N)=O
9 | Active |  |  | COC(=O)CNC(=O)[C@H](CC(C)C)NC(=O)[C@H]1N[C@H](CN=[N+]=[N-])C[C@@H]1CN=[N+]=[N-]
10 | Active |  |  | CC(C)C[C@H](NC(=O)[C@@H]1N[C@@H](CN=[N+]=[N-])C[C@H]1CN=[N+]=[N-])C(=O)NCC(=O)O
11 | Active |  |  | CC(C)C[C@H](NC(=O)[C@@H]1N[C@@H](CN=[N+]=[N-])C[C@H]1CN=[N+]=[N-])C(=O)NCC(N)=O
12 | Active |  |  | COC(=O)CNC(=O)[C@H](CC(C)C)NC(=O)[C@@H]1N[C@@H](CN=[N+]=[N-])C[C@H]1CN=[N+]=[N-]
